Assay results taken from ChEMBL document CHEMBL1671864, “First assessment in humans of the safety, tolerability, pharmacokinetics, and ex vivo pharmacodynamic antimalarial activity of the new artemisinin derivative artemisone” (Antimicrob Agents Chemother, 2008).

Key:
[1] = AUC in healthy human plasma at 20 mg, po administered as single ascending doses as solution during 10 hrs overnight fasting state; format: ADME, organism-based; parameters: time < 10 hr, dose 20 mg, route oral
Method in brief: (§1)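 Single ascending oral doses in healthy Caucasian men, given fasted (10-h overnight) with 240 ml water: 10, 20, 30 or 40 mg as oral solution, or 80 mg as IR tablets. Parent plasma levels by LC/MS-MS over 0.25–14 h. Noncompartmental analysis: kel by terminal-phase least-squares regression, AUC extrapolated to infinity, CL/F = dose/AUC, V/F = CL/F÷kel.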

[2] = Apparent volume of distribution with respect to the bioavailability in healthy human at 20 mg, po administered as single ascending doses as solution during 10 hrs overnight fasting state; format: ADME, organism-based; details: in vivo, read-out: Vc/F; method in brief: as §1
[3] = Mean residence time in healthy human at 30 mg, po administered as single ascending doses as solution during 10 hrs overnight fasting state; format: ADME, organism-based; details: in vivo
Method in brief: (§2)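 Healthy Caucasian male volunteers, single oral dose with 240 ml water after a 10-h overnight fast. Heparinised venous blood was drawn predose and at 0.25–14 h. Plasma was stored frozen. Parent drug and metabolites M1–M3 were measured by LC/MS-MS (MRM, deuterated internal standard). Noncompartmental analysis gave Cmax observed, t1/2 = 0.693/kel (terminal regression) and MRT = AUMC/AUC. Values are geometric means.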

[4] = Mean residence time in healthy human at 40 mg, po administered as two 20 mg immediate release tablets daily for 3 days during 10 hrs overnight fasting state measured after 3 day; format: ADME, organism-based; details: in vivo
Method in brief: (§3)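 Healthy Caucasian males took tablets once daily for 3 days with 240 ml water after a 10-h fast. Heparinised blood was drawn predose and at 0.25–14 h after the first and last doses. Plasma parent drug and metabolites M1–M3 were measured by LC/MS-MS (MRM, deuterated internal standard). Noncompartmental analysis gave Cmax observed, t1/2 = 0.693/kel and MRT = AUMC/AUC. Values are geometric means.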

[5] = system: Homo sapiens; experiment: Toxicity in healthy human assessed as decrease in alanine aminotransferase level at 80 mg, po administered daily for 3 days as four 20-mg immediate-release tablets during 10 hrs overnight fasting state measured after 2 days last post treatment; format: organism-based; details: in vivo, 48 h
[6] = system: Homo sapiens; experiment: Toxicity in healthy human assessed as increase in glutamate dehydrogenase level at 80 mg, po administered daily for 3 days as four 20-mg immediate-release tablets during 10 hrs overnight fasting state measured after 24 hrs last post treatment; format: organism-based; details: in vivo
[7] = Tmax in healthy human plasma at 30 mg, po administered as single ascending doses as solution during 10 hrs overnight fasting state; format: ADME, organism-based
Method in brief: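 Healthy Caucasian male volunteers, randomized within each dose group against placebo, given a single oral solution with 240 ml water after a 10-h overnight fast. Plasma sampled predose and at 0.25–14 h, quantified by LC/MS-MS (MRM, deuterated internal standard). Tmax read directly from individual noncompartmental concentration–time data.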

[8] = Apparent oral clearance in healthy human at 30 mg, po administered as single ascending doses as solution during 10 hrs overnight fasting state; format: ADME, organism-based; details: in vivo; method in brief: as §1
[9] = Tmax in healthy human plasma at 40 mg, po administered as two 20 mg immediate release tablets daily for 3 days during 10 hrs overnight fasting state measured after 1 day; format: ADME, organism-based
Method in brief: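 Healthy Caucasian men (8 active, 4 placebo per dose) dosed with tablets daily for 3 days after 10-h fast. Lithium-heparin plasma sampled predose and 0.25–14 h after day-1 and day-3 doses, stored frozen. Parent and M1–M3 quantified by LC/MS-MS in positive-ion MRM. Tmax taken directly from observed individual data.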

[10] = Apparent oral clearance in healthy human at 20 mg, po administered as single ascending doses as solution during 10 hrs overnight fasting state; format: ADME, organism-based; details: in vivo; method in brief: as §1
[11] = Apparent volume of distribution with respect to the bioavailability in healthy human at 80 mg, po administered as single immediate release tablets during 10 hrs overnight fasting state; format: ADME, organism-based; details: in vivo, read-out: Vc/F; method in brief: as §1
[12] = Mean residence time in healthy human at 40 mg, po administered as two 20 mg immediate release tablets daily for 3 days during 10 hrs overnight fasting state measured after 1 day; format: ADME, organism-based; details: in vivo; method in brief: as §3
[13] = Cmax in healthy human plasma at 10 mg, po administered as single ascending doses as solution during 10 hrs overnight fasting state; format: ADME, organism-based; parameters: dose 10 mg, route oral; method in brief: as §2

C[C@H]1[C@H](N2CCS(=O)(=O)CC2)O[C@@H]2O[C@@]3(C)CC[C@H]4[C@H](C)CC[C@@H]1[C@@]24OO3 [ARTEMIFONE]
AUC at 10 h [1]: 65.7 ng·h/mL | Vd/F [2]: 19.1 L/kg | MRT [3]: 2.29 h | MRT [4]: 3.74 h | Activity [5]: Non-toxic | Activity [6]: Non-toxic | Tmax [7]: 0.5 h | CL/F [8]: 6960 mL/min | Tmax [9]: 1.5 h | CL/F [10]: 5080 mL/min | Vd/F [11]: 14.5 L/kg | MRT [12]: 2.91 h | Cmax [13]: 40 ng/mL
